Test results from ChEMBL document CHEMBL3526063, “Metabolism and pharmacokinetics of JM6 in mice: JM6 is not a prodrug for Ro-61-8048” (Drug Metab Dispos, 2012).

Legend:
[1] = target: Kynurenine 3-monooxygenase (Mus musculus, UniProt Q91WN4); assay: Inhibition of C57BL/6J mouse KMO assessed as 3-hydroxykynurenine formation preincubated for 5 mins using 100 uM kynurenine as substrate by LC-MS/MS analysis
Summary of the method: (§1)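 Liver mitochondrial KMO preparation (mouse C57 BL/6J, rat Wistar, human) at 0.3 mg protein/mL in 100 mM potassium phosphate pH 7.4 with 200 µM NADPH, 0.4 U/mL G6PDH, 3 mM glucose 6-phosphate. Compound pre-incubated 5 min at 25°C, then 100 µM kynurenine added; 40 min (rodent) or 60 min (human). Stopped with TCA; 3-hydroxykynurenine by LC-MS/MS. IC50 from 8-point 3-fold dilutions (top 3 or 30 µM), triplicates, n≥2 runs.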

[2] = target: Kynurenine 3-monooxygenase (Rattus norvegicus, UniProt O88867); assay: Inhibition of Wistar rat KMO assessed as 3-hydroxykynurenine formation preincubated for 5 mins using 100 uM kynurenine as substrate by LC-MS/MS analysis; summary of the method: as §1
Chain of Kynurenine 3-monooxygenase (Rattus norvegicus, UniProt O88867) (O88867 whole entry): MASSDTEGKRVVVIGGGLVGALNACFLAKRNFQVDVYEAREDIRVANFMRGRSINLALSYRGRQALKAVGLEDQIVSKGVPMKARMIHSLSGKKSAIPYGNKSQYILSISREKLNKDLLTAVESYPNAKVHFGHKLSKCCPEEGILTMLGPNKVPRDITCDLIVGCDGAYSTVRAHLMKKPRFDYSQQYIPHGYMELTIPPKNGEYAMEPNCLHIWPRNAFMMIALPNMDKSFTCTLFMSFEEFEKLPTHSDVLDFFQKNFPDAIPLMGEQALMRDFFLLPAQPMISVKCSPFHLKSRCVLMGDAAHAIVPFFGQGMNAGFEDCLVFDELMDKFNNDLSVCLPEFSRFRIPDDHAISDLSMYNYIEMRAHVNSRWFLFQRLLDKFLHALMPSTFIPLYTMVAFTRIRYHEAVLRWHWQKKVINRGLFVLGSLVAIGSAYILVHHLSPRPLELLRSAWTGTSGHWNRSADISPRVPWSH

[3] = target: Kynurenine 3-monooxygenase (Homo sapiens, UniProt O15229); assay: Inhibition of human KMO assessed as 3-hydroxykynurenine formation preincubated for 5 mins using 100 uM kynurenine as substrate by LC-MS/MS analysis; summary of the method: as §1
Chain of Kynurenine 3-monooxygenase (Homo sapiens, UniProt O15229) (O15229 whole entry): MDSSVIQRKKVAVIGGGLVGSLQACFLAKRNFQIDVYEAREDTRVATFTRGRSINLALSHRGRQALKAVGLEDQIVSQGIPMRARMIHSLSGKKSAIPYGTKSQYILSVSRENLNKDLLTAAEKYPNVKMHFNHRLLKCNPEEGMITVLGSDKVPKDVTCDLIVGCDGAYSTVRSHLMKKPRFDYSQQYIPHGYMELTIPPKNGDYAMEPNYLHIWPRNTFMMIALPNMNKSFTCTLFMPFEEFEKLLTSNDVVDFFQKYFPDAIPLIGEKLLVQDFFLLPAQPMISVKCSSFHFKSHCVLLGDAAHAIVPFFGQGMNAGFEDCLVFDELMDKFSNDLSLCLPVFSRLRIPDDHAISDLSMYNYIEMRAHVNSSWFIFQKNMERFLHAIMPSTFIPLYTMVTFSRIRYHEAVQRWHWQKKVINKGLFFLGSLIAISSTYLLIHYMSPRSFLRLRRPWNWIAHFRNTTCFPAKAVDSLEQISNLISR

Chain of Kynurenine 3-monooxygenase (Mus musculus, UniProt Q91WN4) (Q91WN4 whole entry): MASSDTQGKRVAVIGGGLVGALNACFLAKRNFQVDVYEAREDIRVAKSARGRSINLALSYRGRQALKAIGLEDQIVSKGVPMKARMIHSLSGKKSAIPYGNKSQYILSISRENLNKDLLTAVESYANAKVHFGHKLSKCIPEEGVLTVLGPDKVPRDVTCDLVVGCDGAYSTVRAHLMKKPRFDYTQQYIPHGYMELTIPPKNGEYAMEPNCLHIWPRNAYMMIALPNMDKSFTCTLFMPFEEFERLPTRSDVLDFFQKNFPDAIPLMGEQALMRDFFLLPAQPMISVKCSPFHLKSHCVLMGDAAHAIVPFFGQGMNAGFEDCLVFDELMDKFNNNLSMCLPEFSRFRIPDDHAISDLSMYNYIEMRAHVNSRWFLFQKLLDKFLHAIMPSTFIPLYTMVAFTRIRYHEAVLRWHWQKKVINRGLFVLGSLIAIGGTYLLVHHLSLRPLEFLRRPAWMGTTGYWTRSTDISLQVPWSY

IC50 [1] [µM] | IC50 [2] [µM] | IC50 [3] [µM] | Compound
22 | 11 | 39 | COc1ccc(S(=O)(=O)Nc2nc(-c3cccc([N+](=O)[O-])c3)c(CO)s2)cc1OC
27 | 10 | 17 | COc1ccc(S(=O)(=O)Nc2nc(-c3cccc([N+](=O)[O-])c3)c(CN)s2)cc1OC
